The source of these data is ChEMBL document CHEMBL1139010, “Synthesis and SAR studies of 2-oxoquinoline derivatives as CB2 receptor inverse agonists” (J Med Chem, 2006).

In general, IC50 refers to the concentration that inhibits the measured activity by half.

Test [1] addresses Cannabinoid receptor 1 (Rattus norvegicus) (UniProt P20272). Kind of test: […] activity at HU210-induced CB1 receptor in rat cerebellar membrane at 1 uM. Particulars: Cerebellum. Type of test: functional, cell membranes. The procedure, abridged:
(§1)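 [³⁵S]GTPγS binding in rat cerebellar membranes, measuring block of the CB1 response to 10 nM HU-210 by ligand at 1 µM and 10 µM. Ligand alone was also tested at 10 µM for agonism. Values are means of at least three independent experiments run in duplicate, with SEM as the variability.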

In test [2] the target is T1, Cannabinoid receptor 2 (Homo sapiens, UniProt P34972). Kind of test: Inhibition of [35S]GTP-gamma-S binding to human CB2 receptor expressed in CHO cells relative to SR-144528. Type of test: functional, cell-based. The procedure, abridged: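 Membranes from CHO cells stably expressing hCB2 (Bmax 20.4 pmol/mg; cultured with 100 µg/mL G-418). Each incubation held 5 µg protein in 55 mM Tris-HCl pH 7.4 with 1.1 mM EDTA, 100 mM NaCl, 5 mM MgCl₂, 0.5% BSA, 11 µM GDP and about 150 pM [³⁵S]GTPγS. Ligands were added in 1% ethanol or 0.5% DMSO (final). Inhibition of basal binding was expressed against 1 µM SR144528 (Imax). At least three experiments were run in duplicate, reported as mean and SEM.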
Background: GTPγS resists hydrolysis and so accumulates on activated G proteins.

In test [3] the target is Cannabinoid receptor 1 (Rattus norvegicus) (UniProt P20272). Nature of the test: […] activity at HU210-induced CB1 receptor in rat cerebellar membrane at 10 uM. Type of test: functional, cell membranes. Conditions: Cerebellum. The procedure, abridged: as §1
Test [4] deals with T1, Cannabinoid receptor 2. Nature of the test: Inhibition of [35S]GTP-gamma-S binding to human CB2 receptor expressed in CHO cells. Type of test: functional, cell-based.

Molecules are shown by their SMILES.

T1 sequence (P34972 whole entry): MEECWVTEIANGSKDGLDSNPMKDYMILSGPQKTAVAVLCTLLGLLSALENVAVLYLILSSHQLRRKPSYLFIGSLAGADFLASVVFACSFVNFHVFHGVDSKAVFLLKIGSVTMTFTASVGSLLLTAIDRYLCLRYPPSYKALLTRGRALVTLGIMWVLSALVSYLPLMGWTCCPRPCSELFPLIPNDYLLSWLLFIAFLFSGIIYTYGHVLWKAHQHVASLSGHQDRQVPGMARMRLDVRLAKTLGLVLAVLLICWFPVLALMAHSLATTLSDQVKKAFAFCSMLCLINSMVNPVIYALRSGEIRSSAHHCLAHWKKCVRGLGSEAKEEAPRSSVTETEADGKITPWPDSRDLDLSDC
Sequence of Cannabinoid receptor 1 (Rattus norvegicus) (P20272 whole entry): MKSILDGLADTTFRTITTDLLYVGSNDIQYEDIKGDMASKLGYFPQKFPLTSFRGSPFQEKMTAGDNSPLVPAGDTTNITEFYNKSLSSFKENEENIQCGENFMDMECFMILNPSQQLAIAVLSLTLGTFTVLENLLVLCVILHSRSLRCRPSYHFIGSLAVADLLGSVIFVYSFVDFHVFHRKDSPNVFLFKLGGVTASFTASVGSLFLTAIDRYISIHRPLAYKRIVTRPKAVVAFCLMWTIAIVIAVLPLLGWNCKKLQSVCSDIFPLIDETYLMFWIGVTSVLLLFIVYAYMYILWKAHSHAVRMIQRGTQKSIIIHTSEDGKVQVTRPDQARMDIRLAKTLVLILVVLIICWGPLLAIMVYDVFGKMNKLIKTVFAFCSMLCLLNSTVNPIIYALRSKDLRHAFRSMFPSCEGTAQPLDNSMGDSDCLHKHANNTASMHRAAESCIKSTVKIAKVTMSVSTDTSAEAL

On to `CCCCCOc1c(OC)ccc2cc(C(=O)NCCc3ccc(N)cc3)c(O)nc12`, for which the Activity was determined as 91% in test [1] and 74% in test [3]. The molecule also came in with an Imax in test [2] of 97%.
`CCCCCOc1c(OC)ccc2cc(C(=O)NCCc3ccc(N)cc3)c(=O)[nH]c12`: the IC50 in test [4] is 3.16 nM.
The same measure, in the same setting: in the case of `CCCCCOc1c(OC)ccc2cc(NC(=O)Cc3ccc4c(c3)OCO4)c(=O)[nH]c12` it was 20 nM.
Take `CCCCCOc1c(OC)ccc2cc(C(=O)NCc3ccc4c(c3)OCO4)c(=O)[nH]c12`: the figures for the Activity in test [1] and in test [3] were 94% and 78%, respectively. The same molecule registered an Imax in test [2] of 80%.
The matching figures for `CCCCCOc1c(OC)ccc2cc(C(=O)NCc3ccc(O)c(O)c3)c(O)nc12`: 93%, 85% and 124%.
Turning to `CCCCCOc1c(OC)ccc2cc(C(=O)Nc3ccccc3N)c(=O)[nH]c12`, in test [4], the IC50 was 12.6 nM.
In turn, `CCCCCOc1c(OC)ccc2cc(C(=O)NCCc3ccc([N+](=O)[O-])cc3)c(=O)[nH]c12` gave an IC50 in test [4] of 100 nM.
With `CCCCCOc1c(OC)ccc2cc(C(=O)NCc3ccccc3)c(O)nc12`, the Activity was 94% in test [1] and 79% in test [3]. The Imax in test [2] amounted to 75%. Also, the IC50 in test [4] was 63.1 nM.
Turning to `Cc1ccc(Cn2nc(C(=O)NC3C4(C)CCC(C4)C3(C)C)cc2-c2ccc(Cl)c(C)c2)cc1` (centres undefined), the values for the Activity in test [1] and in test [3] were 77% and 53%, respectively. Besides, the Imax in test [2] stood at 100%.
For the molecule `CCCCCOc1c(OC)ccc2cc(C(=O)NCc3ccc(O)c(O)c3)c(=O)[nH]c12`, the concentration for half-maximal inhibition (IC50) in test [4] is 3980 nM.
Still for that read-out and setting: for `CCCCCOc1c(OC)ccc2cc(C(=O)NCCc3ccc(O)cc3)c(=O)[nH]c12` the value was 10 nM.
Turning to `CCCCCOc1c(OC)ccc2cc(C(=O)Nc3ccccc3N)c(O)nc12`, the Activity in test [1] turned out to be 87%; in test [3], 82%. In test [2], this molecule returned an Imax of 82%.
On to `CCCCCOc1c(OC)ccc2cc(C(=O)NCCc3ccc(O)c(O)c3)c(O)nc12`, for which the Activity in test [1] stood at 93%; in test [3] it was 63%. Moreover, the Imax in test [2] amounted to 93%. This molecule also had an IC50 in test [4] of 398 nM.
As to `CCCCCOc1c(OC)ccc2cc(C(=O)NCCc3ccccc3)c(=O)[nH]c12`, the Activity in test [1] amounted to 87%; in test [3], 61%. The molecule also came in with an Imax in test [2] of 76%. The molecule further gave an IC50 in test [4] of 0.631 nM.
As for `CCCCCOc1c(OC)ccc2cc(NC(=O)Cc3ccc4c(c3)OCO4)c(O)nc12`, the Activity in test [1] is 93%; in test [3] it was 75%. In addition, in test [2], the Imax came to 60%.
The matching figures for `CCCCCOc1c(OC)ccc2cc(C(=O)NCCc3ccc([N+](=O)[O-])cc3)c(O)nc12`: 87%, 65% and 61%.
With `CCCCCOc1c(OC)ccc2cc(C(=O)NCCc3ccc(Cl)cc3)c(=O)[nH]c12`, the Activity came to 95% in test [1] and 64% in test [3]. In addition, the Imax in test [2] came out at 104%. The molecule also showed an IC50 in test [4] of 5.01 nM.
On the same counts, the results for `CCCCCOc1c(OC)ccc2cc(C(=O)NCCc3c[nH]c4ccccc34)c(O)nc12` are 94%, 72%, 79% and 25.1 nM.
Consider `CCCCCOc1c(OC)ccc2cc(C(=O)NCCc3ccc(O)cc3)c(O)nc12`, for which the Activity is 92% in test [1] and 68% in test [3]. Moreover, the Imax in test [2] was 90%.
As for `CCCCCOc1c(OC)ccc2cc(C(=O)NCCCc3ccccc3)c(=O)[nH]c12`, the Activity was found to be 98% in test [1] and 59% in test [3]. This molecule also returned an Imax in test [2] of 82%. Further, the IC50 in test [4] was 0.794 nM.
